The source of these data is ChEMBL document CHEMBL4359870, “Identification of a new family of pyrazolo[3,4-d]pyrimidine derivatives as multitarget Fyn-Blk-Lyn inhibitors active on B- and T-lymphoma cell lines” (Eur J Med Chem, 2019).

Values after ≈ are worked out from the molar mass of the structure shown. Active and inactive are the calls of the source. No cut-off for these calls is given here.

Data set [1] has as its system SU-DHL-6. In words: Antiproliferative activity against human SUDHL6 cells assessed as reduction in cell viability after 72 hrs by MTT assay. The conditions noted are these: SU-DHL-6, 72 h.
In data set [2] the test system is Farage. In words: Antiproliferative activity against human Farage cells assessed as reduction in cell viability after 72 hrs by MTT assay.
Data set [3] deals with DOHH-2. In words: Antiproliferative activity against human DOHH2 cells assessed as reduction in cell viability after 72 hrs by MTT assay. The settings on record: DOHH-2, 72 h.
Data set [4] in a line: Aqueous solubility of compound at 1 mg after 24 hrs by LC-MS/MS analysis. The data set is classed as physicochemical. The settings on record: water. In a few lines:
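Solid compound (1 mg) shaken in 1 mL water at 20 °C for 24 h, then filtered through 0.45 µm nylon. Dissolved concentration measured by LC-MS-MS against a methanol calibration curve, in triplicate. Mean of at least three experiments.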

Data set [5] has as its system SU-DHL-8. In words: Antiproliferative activity against human SUDHL8 cells assessed as reduction in cell viability after 72 hrs by MTT assay. The conditions noted are these: SU-DHL-8, 72 h.
The target in data set [6] is Tyrosine-protein kinase Fyn (Homo sapiens, UniProt P06241). In words: Inhibition of recombinant full length N-terminal His6 tagged human FYN expressed in baculovirus infected sf21 cells using KVEKIGEGTYGVVYK as substrate in presence of [gamma33P]ATP by scintillation counting method. An outline of the steps:
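Fyn radiometric assay with 250 µM Src-peptide, 100 µM ATP plus γ-33P ATP, 0.00087% NP-40, 10-50 ng enzyme, 10% DMSO, 30 °C for 10 min. ID50 taken from velocity fits. Ki derived assuming ATP-competitive binding, with ATP Km 102 µM.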

In data set [7] the target is Tyrosine-protein kinase Lyn (Homo sapiens, UniProt P07948). In words: Inhibition of LYN (unknown origin) using KVEKIGEGTYGVVYK as substrate in presence of [gamma33P]ATP as substrate in presence of [gamma33P]ATP by scintillation counting method. In a few lines: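 Lyn radiometric assay with 200 µM Src-peptide, 40 µM ATP plus γ-33P ATP, 0.0013% NP-40, 10-50 ng enzyme, 10% DMSO, 30 °C for 10 min. ID50 taken from velocity fits. Ki derived assuming ATP-competitive binding, with ATP Km 39.9 µM.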

Data set [8] deals with FEPD. In words: Antiproliferative activity against human FEPD cells assessed as reduction in cell viability after 72 hrs by MTT assay.
Data set [9] in a line: Membrane retention of compound at 500 uM after 5 hrs by UV/LC-MS analysis based GI-PAMPA assay relative to control. The data set is classed as ADME. An outline of the steps: (§1)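 GI-PAMPA run with donor compound at 500 µM final, diluted from 1 mM DMSO into pH 7.4 25.0 mM phosphate buffer. Filter coated with 1% (w/v) phosphatidylcholine in dodecane. Acceptor was 50% v/v DMSO/phosphate buffer. Incubated 5 h at r.t. with gentle shaking. Donor and acceptor wells quantified by UV/LC-MS peak area. Papp and membrane retention calculated by equation, in triplicate.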
(PAMPA measures passive passage across an artificial lipid membrane.)

Data set [10] relates to HuT78. In words: Antiproliferative activity against human HUT78 cells assessed as reduction in cell viability after 72 hrs by MTT assay. The conditions noted are these: HuT78, 72 h. In general terms: Tetrazolium dyes change colour on reduction, which living cells bring about.
A short description of data set [11]: Metabolic stability in human liver microsomes assessed as compound remaining at 50 uM after 1 hr by UV/LC-MS analysis relative to control. The data set is classed as ADME, Microsome. The conditions noted are these: read-out: Stability. In a few lines:
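Human liver microsomes at 0.2 mg/mL with NADPH regenerating system, compound at 50 µM in pH 7.4 25 mM phosphate buffer, 37 °C for 1 h. Quenched with acetonitrile, then supernatant dried and taken up in methanol. Unmetabolized percentage measured by UV/LC-MS. Mean of at least three experiments.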
(In general: Liver microsomes are a subcellular fraction often used to study metabolism.)

A short description of data set [12]: Apparent permeability of compound at 500 uM after 5 hrs by UV/LC-MS analysis based GI-PAMPA assay. The data set is classed as ADME. An outline of the steps: as §1
Data set [13] concerns the target Tyrosine-protein kinase Blk (Homo sapiens, UniProt P51451). In words: Inhibition of BLK (unknown origin) using KVEKIGEGTYGVVYK as substrate in presence of [gamma33P]ATP as substrate in presence of [gamma33P]ATP by scintillation counting method.
The subject of data set [14] is H9. In words: Antiproliferative activity against human H9 cells assessed as reduction in cell viability after 72 hrs by MTT assay. The settings on record: H9, 72 h.
Data set [15] concerns HH. In words: Antiproliferative activity against human HH cells assessed as reduction in cell viability after 72 hrs by MTT assay.
Data set [16] has as its system SU-DHL-8. In words: Induction of cell cycle arrest in human SUDHL8 cells assessed as accumulation at sub-G0 phase at 5 to 10 uM after 72 hrs by 7AAD staining based assay. The data set is classed as functional.
The subject of data set [17] is HuT78. In words: Induction of cell cycle arrest in human HUT78 cells assessed as accumulation at sub-G0 phase at 5 to 10 uM after 72 hrs by 7AAD staining based assay. Type of data set: functional.
Data set [18] has as its system FEPD. In words: Induction of cell cycle arrest in human FEPD cells assessed as accumulation at sub-G0 phase at 5 to 10 uM after 72 hrs by 7AAD staining based assay. The data set is classed as functional.

As a reminder, the IC50 is the concentration needed to halve the response being measured. Usually solubility stands for the concentration that dissolves in the medium under given conditions. A lower solubility goes with little dissolved substance. The Ki is a measure of affinity in units of concentration, obtained from inhibition or displacement. A word on the Papp: it is the rate of passage across a membrane or cell layer, normalised by area and donor concentration.

Tyrosine-protein kinase Lyn, sequence (P07948 whole entry): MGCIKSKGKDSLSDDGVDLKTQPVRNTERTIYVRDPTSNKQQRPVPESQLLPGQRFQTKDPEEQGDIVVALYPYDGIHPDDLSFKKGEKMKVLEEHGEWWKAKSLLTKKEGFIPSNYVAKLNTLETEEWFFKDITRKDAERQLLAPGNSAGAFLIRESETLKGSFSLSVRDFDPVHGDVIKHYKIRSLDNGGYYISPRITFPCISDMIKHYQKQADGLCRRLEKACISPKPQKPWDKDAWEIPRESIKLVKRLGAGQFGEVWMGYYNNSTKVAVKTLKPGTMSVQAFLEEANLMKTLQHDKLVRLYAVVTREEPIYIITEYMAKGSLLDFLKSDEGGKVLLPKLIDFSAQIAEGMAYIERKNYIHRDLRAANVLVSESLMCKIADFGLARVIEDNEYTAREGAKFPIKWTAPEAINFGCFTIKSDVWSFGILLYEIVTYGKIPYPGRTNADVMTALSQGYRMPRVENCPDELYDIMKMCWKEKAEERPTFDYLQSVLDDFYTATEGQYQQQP
Tyrosine-protein kinase Fyn, sequence (P06241 whole entry): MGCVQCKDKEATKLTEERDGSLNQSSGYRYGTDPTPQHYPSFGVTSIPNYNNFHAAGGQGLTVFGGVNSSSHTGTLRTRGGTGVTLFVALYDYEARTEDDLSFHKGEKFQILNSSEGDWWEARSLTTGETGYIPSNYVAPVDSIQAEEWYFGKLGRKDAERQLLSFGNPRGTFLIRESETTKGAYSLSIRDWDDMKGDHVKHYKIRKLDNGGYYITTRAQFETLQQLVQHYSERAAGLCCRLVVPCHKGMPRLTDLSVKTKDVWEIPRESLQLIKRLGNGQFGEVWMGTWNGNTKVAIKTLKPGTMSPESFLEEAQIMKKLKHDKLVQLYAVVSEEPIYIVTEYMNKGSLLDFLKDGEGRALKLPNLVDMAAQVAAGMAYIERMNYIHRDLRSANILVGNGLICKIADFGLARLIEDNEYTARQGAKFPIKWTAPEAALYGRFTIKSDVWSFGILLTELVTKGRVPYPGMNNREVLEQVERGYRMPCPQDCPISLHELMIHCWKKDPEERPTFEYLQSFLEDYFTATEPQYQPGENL
Tyrosine-protein kinase Blk, sequence (P51451 whole entry): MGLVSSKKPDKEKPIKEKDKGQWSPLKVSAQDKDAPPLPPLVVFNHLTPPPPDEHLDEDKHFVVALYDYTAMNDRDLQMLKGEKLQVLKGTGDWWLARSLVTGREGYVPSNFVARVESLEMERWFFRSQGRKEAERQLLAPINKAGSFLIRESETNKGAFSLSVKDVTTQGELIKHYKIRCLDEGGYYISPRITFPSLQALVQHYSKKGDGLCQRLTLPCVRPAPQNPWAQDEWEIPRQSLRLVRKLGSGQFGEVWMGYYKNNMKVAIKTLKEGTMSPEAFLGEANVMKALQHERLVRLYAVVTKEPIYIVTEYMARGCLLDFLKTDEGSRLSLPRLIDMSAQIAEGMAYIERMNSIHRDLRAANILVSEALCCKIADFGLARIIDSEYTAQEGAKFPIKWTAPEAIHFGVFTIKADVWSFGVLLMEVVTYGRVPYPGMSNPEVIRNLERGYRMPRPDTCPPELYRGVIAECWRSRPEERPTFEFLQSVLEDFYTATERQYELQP

On to `Nc1ncnc2c1c(-c1ccc(Cl)cc1)nn2CC(Cl)c1ccccc1` (stereo not drawn), for which the IC50 in data set [1] was 21.5 µM; in data set [2] it was 14.9 µM; in [3], 11.4 µM; in data set [5], 8.87 µM; in data set [8] it was 15.8 µM; in data set [10] it was more than 100 µM. Further, the IC50 in data set [14] was 13.6 µM; in data set [15], 13.9 µM. Moreover, the solubility at 24 h in [4] is 0.01 µg/mL (≈ 0.026 µM). For the same compound, the Ki in data set [6] was 0.16 µM; in data set [7] it was 0.19 µM; in data set [13] it was 0.19 µM. For the same compound, in data set [9], the R% was found to be 70.4%. In addition, the remaining at 1 h, 50 µM in [11] is 85.2%. Also, the Papp at 5 h, 500 µM in [12] came out at 9.95 ×10⁻⁶ cm/s.
Take `Cc1ccc(-c2nn(CC(Cl)c3ccccc3)c3ncnc(N)c23)cc1` (stereo not drawn): the 50% inhibitory concentration (IC50) in [1] is 23.4 µM; in data set [2], 19.2 µM; in data set [3] it was 11.8 µM; in [5], 12.1 µM; in [8] it was more than 100 µM; in data set [10], 11.1 µM. The IC50 in data set [14] was more than 100 µM; in data set [15], 14.8 µM.
In the case of `Cc1ccc(-c2nn(CCc3ccccc3)c3ncnc(N)c23)cc1`, the concentration for half-maximal inhibition (IC50) in [1] was more than 100 µM; in data set [2] it was 16 µM; in data set [3] it was 9.74 µM; in data set [5], 37 µM; in [8] it was 21.5 µM; in data set [10] it was more than 100 µM. Further, the values for the IC50 in [14] and in data set [15] were more than 100 µM and 17.3 µM, respectively.
Consider `Nc1ncnc2c1c(-c1ccc(Cl)cc1)nn2CCc1ccccc1`, for which the IC50 in data set [1] is more than 100 µM; in data set [2] it was 18.6 µM; in data set [3], 11.8 µM; in data set [5] it was 36 µM; in data set [8], 31.1 µM; in [10], more than 100 µM. For the same compound, the IC50 in data set [14] is more than 100 µM; in data set [15], 18.2 µM.
For the compound `Nc1ncnc2c1c(-c1ccccc1Cl)nn2CC(Cl)c1ccccc1` (racemic), the half-inhibitory concentration (IC50) is more than 100 µM in data set [1]; 51.5 µM in data set [2]; 26.6 µM in data set [3]; 18.4 µM in [5]; 38.9 µM in [8]; more than 100 µM in [10]. The figures for the IC50 in data set [14] and in [15] were 38.9 µM and more than 100 µM, respectively.
In the case of `Nc1ncnc2c1c(-c1ccc(Br)cc1)nn2CC(Cl)c1ccccc1` (racemic), the IC50 came out at 45.6 µM in data set [1]; 13.6 µM in data set [2]; 11 µM in data set [3]; 11.8 µM in data set [5]; 21.7 µM in [8]; 21.1 µM in data set [10]. For the same compound, the IC50 in data set [14] is 21.7 µM; in data set [15] it was 12.4 µM.
On to `Nc1ncnc2c1c(-c1cccc(Cl)c1)nn2CC(Cl)c1ccccc1` (racemic), for which the IC50 in data set [1] is more than 100 µM; in data set [2] it was 30.9 µM; in [3] it was 27.4 µM; in [5], 13.7 µM; in data set [8], 24.9 µM; in [10], more than 100 µM. Also, the IC50 turned out to be 22.1 µM in data set [14] and 43.1 µM in data set [15].
Turning to `Nc1ncnc2c1c(-c1ccc(I)cc1)nn2CC(Cl)c1ccccc1` (racemic), the IC50 in data set [1] is 13.2 µM; in [2], 12.6 µM; in data set [3], 3.68 µM; in data set [5], 11.5 µM; in [8], 20.5 µM; in [10], 12 µM. The results for the IC50 in [14] and in [15] were 11.6 µM and 5.24 µM, respectively.
Consider `Nc1ncnc2c1c(-c1ccc(CO)cc1)nn2CC(Cl)c1ccccc1` (racemic), for which the outcome in [16], in data set [17] and in data set [18] was Active. The IC50 in data set [1] was 9.29 µM; in data set [2], 7.02 µM; in [3], 2.44 µM; in data set [5], 6.14 µM; in data set [8], 10.8 µM; in data set [10], 4.5 µM. The IC50 in data set [14] came to 3.42 µM; in data set [15] it was 2.4 µM. Besides, in [4], the solubility at 24 h came out at 0.09 µg/mL (≈ 0.237 µM). The Ki came out at 0.12 µM in data set [6] and 0.19 µM in data set [7]. In [9], the R% is listed as 15.2%. The remaining at 1 h, 50 µM in data set [11] was determined as 85%. Moreover, the apparent permeability (Papp) at 5 h, 500 µM in data set [12] turned out to be 10.8 ×10⁻⁶ cm/s.
On to `CCc1ccc(-c2nn(CC(Cl)c3ccccc3)c3ncnc(N)c23)cc1` (racemic), for which the half-maximal inhibitory concentration (IC50) is 29.7 µM in data set [1]; 22.7 µM in data set [2]; 21.2 µM in [3]; 17.5 µM in data set [5]; 21.5 µM in data set [8]; 58 µM in data set [10]. The IC50 in [14] was 24.2 µM; in [15], 21.1 µM.
`Nc1ncnc2c1c(-c1ccc(CO)cc1)nn2CC(O)c1ccccc1` (racemic): the IC50 is 34.2 µM in data set [1]; 27 µM in [2]; 12.1 µM in data set [3]; 27.2 µM in data set [5]; 26.5 µM in data set [8]; more than 100 µM in data set [10]. Besides, the figures for the half-inhibitory concentration (IC50) in data set [14] and in data set [15] were 22.3 µM and 17.3 µM, respectively.
On to `CC(Cn1nc(-c2ccc(F)cc2)c2c(N)ncnc21)c1ccccc1` (racemic), for which the IC50 was 22.9 µM in [1]; 22.8 µM in data set [2]; 21.3 µM in [3]; 12.1 µM in [5]; more than 100 µM in [8]; more than 100 µM in data set [10]. Moreover, the concentration for half-maximal inhibition (IC50) in [14] was determined as 18.8 µM; in [15], 11.8 µM.
Turning to `CC(Cn1nc(-c2ccc([N+](=O)[O-])cc2)c2c(N)ncnc21)c1ccccc1` (racemic), the IC50 in [1], in data set [2], in data set [3], in data set [5], in data set [8] and in data set [10] was more than 100 µM in each case. Also, the concentration for half-maximal inhibition (IC50) in [14] and in [15] was more than 100 µM in each case.
Regarding `CCCc1ccc(-c2nn(CC(Cl)c3ccccc3)c3ncnc(N)c23)cc1` (racemic), the half-maximal inhibitory concentration (IC50) in [1] came to 31.1 µM; in data set [2], 29.4 µM; in data set [3] it was 4.38 µM; in [5], 6.72 µM; in data set [8], 29.2 µM; in data set [10], 9.9 µM. For the same compound, the IC50 was 4.74 µM in data set [14] and 48.5 µM in data set [15].
